Assay results: ChEMBL document CHEMBL4219253, “Positive Modulators of the N-Methyl-d-aspartate Receptor: Structure-Activity Relationship Study of Steroidal 3-Hemiesters” (J Med Chem, 2018)

Columns and labels:
Format in all cases: cell-based
[1] = biological target: T1, Glutamate NMDA receptor; Grin1/Grin2b (Rattus norvegicus) (UniProt P35439+Q00960); assay: Positive allosteric modulation of recombinant rat GluN1alpha/GluN2B receptor expressed in HEK293 cells assessed as potentiation of glutamate-induced current response at 1 to 100 uM at holding potential -60mV by whole cell voltage clamp method relative to control
Method in brief: (§1)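 HEK293 cells transfected with GluN1-1a, the GluN2 subunit and GFP. Whole-cell voltage clamp at -60 mV, series resistance <10 MΩ, 80-90% compensation, room temperature (21–25 °C). Compound is co-applied with 1 µM glutamate by multibarrel fast perfusion (exchange ~10 ms). DMSO is held at 1% in all test and control solutions. Readout is % potentiation of the glutamate-evoked current.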

[2] = biological target: Glutamate NMDA receptor; Grin1/Grin2b (Rattus norvegicus, UniProt P35439+Q00960); assay: Positive allosteric modulation of recombinant rat GluN1alpha/GluN2B receptor expressed in HEK293 cells assessed as potentiation of glutamate-induced current response at holding potential -60mV by whole cell voltage clamp method
Method in brief: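 HEK293 cells transfected with GluN1-1a, GluN2A, 2B, 2C or 2D and GFP cDNA. Whole-cell voltage clamp at -60 mV, 21–25 °C, series resistance <10 MΩ compensated 80–90%. Compound co-applied with 1 µM glutamate by fast multibarrel perfusion. DMSO 1% in all solutions. At least four cells per point.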

[3] = biological target: T1, Glutamate NMDA receptor; Grin1/Grin2b (Rattus norvegicus); assay: Positive allosteric modulation of recombinant rat GluN1alpha/GluN2B receptor expressed in HEK293 cells assessed as potentiation of glutamate-induced current response at 100 uM at holding potential -60mV by whole cell voltage clamp method relative to control; method in brief: as §1
[4] = biological target: T1, Glutamate NMDA receptor; Grin1/Grin2b (Rattus norvegicus); assay: Positive allosteric modulation of recombinant rat GluN1alpha/GluN2B receptor expressed in HEK293 cells assessed as potentiation of glutamate-induced current response at 0.3 to 300 uM at holding potential -60mV by whole cell voltage clamp method relative to control; method in brief: as §1
[5] = biological target: T1, Glutamate NMDA receptor; Grin1/Grin2b (Rattus norvegicus); assay: Positive allosteric modulation of recombinant rat GluN1alpha/GluN2B receptor expressed in HEK293 cells assessed as potentiation of glutamate-induced current response at 1 to 300 uM at holding potential -60mV by whole cell voltage clamp method relative to control
[6] = biological target: Glutamate NMDA receptor; Grin1/Grin2c (Rattus norvegicus) (UniProt P35439+Q00961); assay: Positive allosteric modulation of recombinant rat GluN1alpha/GluN2C receptor expressed in HEK293 cells assessed as potentiation of glutamate-induced current response at 100 uM at holding potential -60mV by whole cell voltage clamp method relative to control; method in brief: as §1
[7] = biological target: Ionotropic glutamate receptor NMDA 1/2D (Rattus norvegicus) (UniProt P35439+Q62645); assay: Positive allosteric modulation of recombinant rat GluN1alpha/GluN2D receptor expressed in HEK293 cells assessed as potentiation of glutamate-induced current response at 100 uM at holding potential -60mV by whole cell voltage clamp method relative to control; method in brief: as §1
[8] = biological target: Glutamate NMDA receptor; Grin1/Grin2a (Rattus norvegicus) (UniProt P35439+Q00959); assay: Positive allosteric modulation of recombinant rat GluN1alpha/GluN2A receptor expressed in HEK293 cells assessed as potentiation of glutamate-induced current response at 100 uM at holding potential -60mV by whole cell voltage clamp method relative to control; method in brief: as §1

| SMILES | Emax [1] [%] | EC50 [2] [µM] | Emax [4] [%] | also measured |
| --- | --- | --- | --- | --- |
| C[C@]12CC[C@H](OC(=O)CCCCCCCCC(=O)O)CC1=CC[C@@H]1[C@@H]2CC[C@]2(C)C(=O)CC[C@@H]12 | 165 | 16.1 | – | – |
| CC(=O)[C@H]1CC[C@H]2[C@@H]3CC=C4C[C@@H](OC(=O)CCC(=O)O)CC[C@]4(C)[C@H]3CC[C@]12C [PREGNENOLONE SUCCINATE] | 177 | 27.6 | – | Activity [3]: 267% |
| C[C@@]12CCC[C@H]1[C@@H]1CC=C3C[C@@H](OC(=O)CCCCC(=O)O)CC[C@]3(C)[C@H]1CC2 | – | 2.8 | 191 | – |
| C[C@]12CC[C@H](OC(=O)CCCC(=O)O)CC1=CC[C@@H]1[C@@H]2CC[C@]2(C)C(=O)CC[C@@H]12 | – | 151 | – | Emax [5]: 154% |
| CC[C@H]1CC[C@H]2[C@@H]3CC=C4C[C@@H](OC(=O)CC(=O)O)CC[C@]4(C)[C@H]3CC[C@]12C | – | 10.7 | 71 | – |
| C[C@@]12CCC[C@H]1[C@@H]1CC=C3C[C@@H](OC(=O)CCC(=O)O)CC[C@]3(C)[C@H]1CC2 | – | 7.4 | 452 | – |
| C[C@@]12CCC[C@H]1[C@@H]1CC=C3C[C@@H](OC(=O)CCCC(=O)O)CC[C@]3(C)[C@H]1CC2 | – | 5.2 | 348 | – |
| CC(=O)[C@H]1CC[C@H]2[C@@H]3CC=C4C[C@@H](OC(=O)C(=O)O)CC[C@]4(C)[C@H]3CC[C@]12C | 93 | 48.6 | – | – |
| CC[C@H]1CC[C@H]2[C@@H]3CC=C4C[C@@H](OC(=O)CCCCC(=O)O)CC[C@]4(C)[C@H]3CC[C@]12C | – | 17.2 | 60 | – |
| CC(=O)[C@H]1CC[C@H]2[C@@H]3CC=C4C[C@@H](OC(=O)CCCCCCC(=O)O)CC[C@]4(C)[C@H]3CC[C@]12C | 156 | 19.3 | – | – |
| CC(=O)[C@H]1CC[C@H]2[C@@H]3CC=C4C[C@@H](OC(=O)CCCCCC(=O)O)CC[C@]4(C)[C@H]3CC[C@]12C | 191 | 18 | – | Activity [3]: 458% |
| CC(=O)[C@H]1CC[C@H]2[C@@H]3CC=C4C[C@@H](OS(=O)(=O)O)CC[C@]4(C)[C@H]3CC[C@]12C.c1ccncc1 | 116 | – | – | Activity [6]: -47%; Activity [7]: -48%; Activity [3]: 78%; Activity [8]: 107% |
| C[C@@]12CCC[C@H]1[C@@H]1CC=C3C[C@@H](OC(=O)CCCCCC(=O)O)CC[C@]3(C)[C@H]1CC2 | – | 1.8 | 109 | – |
| CC[C@H]1CC[C@H]2[C@@H]3CC=C4C[C@@H](OC(=O)CCC(=O)O)CC[C@]4(C)[C@H]3CC[C@]12C | – | 9.9 | 133 | – |
| C[C@]12CC[C@H](OC(=O)CCCCCC(=O)O)CC1=CC[C@@H]1[C@@H]2CC[C@]2(C)C(=O)CC[C@@H]12 | 187 | 82.4 | – | – |
| C[C@@]12CCC[C@H]1[C@@H]1CC=C3C[C@@H](OC(=O)CC(=O)O)CC[C@]3(C)[C@H]1CC2 | – | 4.7 | 236 | – |
| CC[C@H]1CC[C@H]2[C@@H]3CC=C4C[C@@H](OC(=O)CCCC(=O)O)CC[C@]4(C)[C@H]3CC[C@]12C | – | 9.9 | 209 | – |
| CC(=O)[C@H]1CC[C@H]2[C@@H]3CC=C4C[C@@H](OC(=O)CCCC(=O)O)CC[C@]4(C)[C@H]3CC[C@]12C | 183 | 19 | – | Activity [3]: 460% |
| CC(=O)[C@H]1CC[C@H]2[C@@H]3CC=C4C[C@@H](OC(=O)CC(=O)O)CC[C@]4(C)[C@H]3CC[C@]12C | 108 | 39.8 | – | – |
| C[C@]12CC[C@H](OC(=O)CCCCCCCC(=O)O)CC1=CC[C@@H]1[C@@H]2CC[C@]2(C)C(=O)CC[C@@H]12 | 226 | 38.2 | – | – |
| C[C@]12CC[C@H](OC(=O)CCCCC(=O)O)CC1=CC[C@@H]1[C@@H]2CC[C@]2(C)C(=O)CC[C@@H]12 | – | 109 | – | Emax [5]: 180% |
| CC[C@H]1CC[C@H]2[C@@H]3CC=C4C[C@@H](OC(=O)CCCCCC(=O)O)CC[C@]4(C)[C@H]3CC[C@]12C | – | 26.2 | 48 | – |
| C[C@]12CC[C@H](OC(=O)CCCCCCC(=O)O)CC1=CC[C@@H]1[C@@H]2CC[C@]2(C)C(=O)CC[C@@H]12 | 189 | 49.1 | – | – |
